Experimental data as given in ChEMBL document CHEMBL1153724, “Multivalent binding oligomers inhibit HIV Tat-TAR interaction critical for viral replication” (Bioorg Med Chem Lett, 2009).
Calls of active or inactive are those of the source. No cut-off for these calls is given here.

What was measured:
Nucleic Acid [1] = assay: Inhibition of fluorescein labeled Tat-peptide binding to HIV1 TAR RNA after 60 mins by FRET assay; type: nucleic-acid assay, Human immunodeficiency virus 1
In short: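 Competition assay: inhibition of association between TAR RNA and a fluorescently labeled Tat-derived peptide, read by fluorescence; IC50 values derived.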

[2] = Cytotoxicity in human HeLa cells transfected with HIV Tat-LTR by FITC-conjugated DAPI staining by fluorescence microscopy; type: cell-based; details: read-out: TC50 (the source's name)
Nucleic Acid [3] = assay: Inhibition of fluorescein labeled Rev binding to HIV1 RRE RNA assessed as decrease of fluorescent anisotropy at 20 uM after 1 hour by fluorescence polarization-based assay; type: nucleic-acid assay, Human immunodeficiency virus 1
In short: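 Competition assay tracking Rev binding to RRE by fluorescence; tested up to 20 μM.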

[4] = tested on: Human immunodeficiency virus 1; assay: Antiviral activity against HIV1 97ZA003 infected in PBMCs assessed as reverse transcriptase activity after 7 days by XTT assay; type: functional, organism-based; details: Human immunodeficiency virus 1, 97ZA003, 168 h
[5] = tested on: Human immunodeficiency virus 1; assay: Antiviral activity against HIV1 UG/92/001 infected in PBMCs assessed as reverse transcriptase activity after 7 days by XTT assay; type: functional, organism-based; details: Human immunodeficiency virus 1, UG/92/001, 168 h
[6] = tested on: Human immunodeficiency virus 1; assay: Inhibition of HIV1 viral entry into the human TZM-bl cells assessed as decrease of luminescence at 25 uM after 18 hrs by luciferase reporter gene assay; type: functional, organism-based
In short: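 Viral entry checked in TZM-bl cells with a cell-based entry inhibition assay at concentrations up to 25 μM.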

[7] = tested on: Human immunodeficiency virus 1; assay: Antiviral activity against HIV1 HT/92/599 infected in PBMCs assessed as reverse transcriptase activity after 7 days by XTT assay; type: functional, organism-based; details: Human immunodeficiency virus 1, HT/92/599, 168 h
[8] = tested on: Human immunodeficiency virus 1; assay: Antiviral activity against HIV1 BCF02 infected in PBMCs assessed as reverse transcriptase activity after 7 days by XTT assay; type: functional, organism-based; details: Human immunodeficiency virus 1, BCF02, 168 h
[9] = Inhibition of HIV1 Rev transfected in human HeLa cells after 48 hrs by duel luciferase reporter gene assay; type: cell-based; details: Human immunodeficiency virus 1, HeLa
In short: (§1)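 Analogous stably modified HeLa dual-luciferase system for Rev-RRE function, used as a specificity control; activity followed by luminescence up to 100 μM.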

Nucleic Acid [10] = assay: Selectivity for HIV1 TAR RNA over HIV1 RRE RNA; type: nucleic-acid assay; details: Human immunodeficiency virus 1
[11] = tested on: Human immunodeficiency virus 1; assay: Antiviral activity against HIV1 BR/93/020 infected in PBMCs assessed as reverse transcriptase activity after 7 days by XTT assay; type: functional, organism-based; details: Human immunodeficiency virus 1, BR/93/020, 168 h
PBMC = assay: Cytotoxicity against human PBMC cells by XTT assay; type: cell-based
[12] = Cytotoxicity in human HeLa cells transfected with HIV Rev-LTR by FITC-conjugated DAPI staining by fluorescence microscopy; type: cell-based; details: read-out: TC50 (the source's name)
HeLa = assay: Inhibition of HIV1 Rev transfected in human HeLa cells up to 100 uM after 48 hrs by duel luciferase reporter gene assay; type: cell-based; details: Human immunodeficiency virus 1; in short: as §1
[13] = tested on: Human immunodeficiency virus 1; assay: Antiviral activity against HIV1 JV1083 infected in PBMCs assessed as reverse transcriptase activity after 7 days by XTT assay; type: functional, organism-based; details: Human immunodeficiency virus 1, JV1083, 168 h
[14] = tested on: Human immunodeficiency virus 1; assay: Antiviral activity against HIV1 UG/92/029 infected in PBMCs assessed as reverse transcriptase activity after 7 days by XTT assay; type: functional, organism-based; details: Human immunodeficiency virus 1, UG/92/029, 168 h
[15] = tested on: Human immunodeficiency virus 1; assay: Antiviral activity against HIV1 CMU06 infected in PBMCs assessed as reverse transcriptase activity after 7 days by XTT assay; type: functional, organism-based; details: Human immunodeficiency virus 1, CMU06, 168 h
[16] = tested on: Human immunodeficiency virus 1; assay: Antiviral activity against HIV1 Ba-L infected in PBMCs assessed as reverse transcriptase activity after 7 days by MTS assay; type: functional, organism-based; details: Human immunodeficiency virus 1, Ba-L, 168 h
Nucleic Acid [17] = assay: Induction of aggregation of 32P labeled HIV1 TAR RNA after 60 mins by native gel electrophoresis; type: nucleic-acid assay, Human immunodeficiency virus 1

SMILES | EC50 (Nucleic Acid [1]) [µM] | CC50 [2] [µM] | IC50 (Nucleic Acid [3]) [µM] | IC50 [9] [µM] | IC50 (PBMC) [µM] | CC50 [12] [µM] | IC50 [16] [µM] | further results
C[C@@H](CN[C@H](CNCCC(N)=O)Cc1ccc(O)cc1)NC[C@H](Cc1ccc(O)cc1)NC[C@H](Cc1ccc(O)cc1)NC[C@H](Cc1ccc(O)cc1)NC[C@@H](N)Cc1ccc(O)cc1 | 1.93 | – | – | – | – | – | – | –
C[C@@H](CN[C@H](CN[C@H](CN[C@H](CNCCC(N)=O)Cc1ccc(O)cc1)Cc1ccc(O)cc1)Cc1ccc(O)cc1)NC[C@H](Cc1ccc(O)cc1)NC[C@H](Cc1ccc(O)cc1)NC[C@H](Cc1ccc(O)cc1)NC[C@@H](N)Cc1ccc(O)cc1 | 0.18 | 2.4 | – | – | – | – | – | –
NCCCC[C@@H](CN[C@H](CNCCC(N)=O)Cc1ccc(O)cc1)NC[C@H](Cc1ccc(O)cc1)NC[C@H](CCCCN)NC[C@H](Cc1c[nH]c2ccccc12)NC[C@@H](N)Cc1ccc(O)cc1 | 0.24 | 12 | – | – | – | – | – | –
C[C@@H](CN[C@H](CN[C@H](CN[C@H](CNCCC(N)=O)Cc1ccc(O)cc1)Cc1ccc(O)cc1)Cc1ccc(O)cc1)NC[C@H](Cc1ccc(O)cc1)NC[C@@H](N)Cc1ccc(O)cc1 | 1.63 | > 100 | > 20 | > 100 | 56 | > 100 | 5 | IC50 [4]: 32 µM; IC50 [5]: 5.1 µM; inhibition [6]: inactive; IC50 [7]: 12.7 µM; IC50 [8]: 20.1 µM; Selectivity Index (Nucleic Acid [10]): 20; IC50 [11]: 7.5 µM; inhibition (HeLa): inactive; IC50 [13]: 17.8 µM; IC50 [14]: 4.5 µM; IC50 [15]: 7.7 µM
C[C@H](N)CN[C@@H](C)CN[C@@H](C)CN[C@@H](C)CN[C@@H](C)CN[C@H](CNCCC(N)=O)Cc1ccc(O)cc1 | 13.9 | – | – | – | – | – | – | –
NCCCC[C@@H](CN[C@H](CN[C@H](CN[C@H](CNCCC(N)=O)Cc1ccc(O)cc1)Cc1ccc(O)cc1)Cc1ccc(O)cc1)NC[C@H](Cc1ccc(O)cc1)NC[C@@H](N)Cc1ccc(O)cc1 | 0.45 | > 100 | – | > 100 | 80 | > 100 | 7 | –
C[C@@H](CN[C@H](CN[C@H](CN[C@H](CN[C@H](CNCCC(N)=O)Cc1ccc(O)cc1)Cc1ccc(O)cc1)Cc1ccc(O)cc1)Cc1ccc(O)cc1)NC[C@@H](N)Cc1ccc(O)cc1 | 3.94 | – | – | – | – | – | – | –
NC(=O)CCNC[C@H](Cc1ccc(O)cc1)NC[C@H](Cc1ccc(O)cc1)NC[C@H](Cc1ccc(O)cc1)NC[C@@H](N)Cc1ccc(O)cc1 | 8.9 | – | > 20 | – | 46 | – | 11 | EC50 (Nucleic Acid [17]): 450 µM
NC(=O)CCNC[C@H](Cc1ccc(O)cc1)NC[C@H](Cc1ccc(O)cc1)NC[C@@H](N)Cc1ccc(O)cc1 | 83.8 | > 100 | > 50 | > 100 | – | > 100 | – | EC50 (Nucleic Acid [17]): 490 µM
C[C@@H](CN[C@H](CN[C@H](CN[C@H](CNCCC(N)=O)Cc1ccc(O)cc1)Cc1ccc(O)cc1)Cc1ccc(O)cc1)NC[C@H](Cc1ccc(O)cc1)NC[C@H](Cc1ccc(O)cc1)NC[C@@H](N)Cc1ccc(O)cc1 | 0.5 | > 100 | > 20 | 60 | 55 | > 100 | 4 | IC50 [4]: 25 µM; IC50 [5]: 2.3 µM; inhibition [6]: inactive; IC50 [7]: 4.5 µM; IC50 [8]: 16.3 µM; IC50 [11]: 5.1 µM; IC50 [13]: 11.9 µM; IC50 [14]: 2.3 µM; IC50 [15]: 18.2 µM
C[C@@H](CN[C@H](CN[C@H](CNCCC(N)=O)Cc1ccc(O)cc1)Cc1ccc(O)cc1)NC[C@H](Cc1ccc(O)cc1)NC[C@H](Cc1ccc(O)cc1)NC[C@@H](N)Cc1ccc(O)cc1 | 3.32 | – | – | – | – | – | – | –
NC(=O)CCNC[C@H](Cc1ccc(O)cc1)NC[C@H](Cc1ccc(O)cc1)NC[C@H](Cc1ccc(O)cc1)NC[C@H](Cc1ccc(O)cc1)NC[C@H](Cc1ccc(O)cc1)NC[C@H](Cc1ccc(O)cc1)NC[C@@H](N)Cc1ccc(O)cc1 | 0.47 | – | – | – | – | – | – | –
C[C@H](N)CN[C@H](CN[C@H](CN[C@H](CN[C@H](CN[C@H](CNCCC(N)=O)Cc1ccc(O)cc1)Cc1ccc(O)cc1)Cc1ccc(O)cc1)Cc1ccc(O)cc1)Cc1ccc(O)cc1 | 3.26 | – | – | – | – | – | – | –
NCCCC[C@@H](CN[C@H](CN[C@H](CN[C@H](CNCCC(N)=O)Cc1ccc(O)cc1)Cc1ccc(O)cc1)Cc1ccc(O)cc1)NC[C@H](Cc1c[nH]c2ccccc12)NC[C@@H](N)Cc1ccc(O)cc1 | 0.3 | – | – | – | – | – | – | –
NC(=O)CCNC[C@H](Cc1ccc(O)cc1)NC[C@H](Cc1ccc(O)cc1)NC[C@H](Cc1ccc(O)cc1)NC[C@H](Cc1ccc(O)cc1)NC[C@H](Cc1ccc(O)cc1)NC[C@@H](N)Cc1ccc(O)cc1 | 1.7 | > 100 | > 20 | 34 | 76 | > 100 | 2 | IC50 [4]: 27 µM; IC50 [5]: 6 µM; inhibition [6]: inactive; IC50 [7]: 8.8 µM; EC50 (Nucleic Acid [17]): 40 µM; IC50 [8]: 18.9 µM; Selectivity Index (Nucleic Acid [10]): 20; IC50 [11]: 4.7 µM; IC50 [13]: 13.1 µM; IC50 [14]: 6.7 µM; IC50 [15]: 19 µM
NC(=O)CCNC[C@H](Cc1ccc(O)cc1)NC[C@H](Cc1ccc(O)cc1)NC[C@H](Cc1ccc(O)cc1)NC[C@H](Cc1ccc(O)cc1)NC[C@@H](N)Cc1ccc(O)cc1 | 2.96 | > 100 | > 20 | > 100 | 67 | > 100 | 9 | EC50 (Nucleic Acid [17]): 220 µM
NCCCC[C@@H](CN[C@H](CNCCC(N)=O)Cc1ccc(O)cc1)NC[C@H](Cc1ccc(O)cc1)NC[C@H](CCCCN)NC[C@H](Cc1ccc(O)cc1)NC[C@@H](N)Cc1ccc(O)cc1 | 0.36 | 38 | – | – | – | – | – | –
NC(=O)CCNC[C@H](Cc1ccc(O)cc1)NC[C@H](Cc1ccc(O)cc1)NC[C@H](Cc1ccc(O)cc1)NC[C@H](Cc1ccc(O)cc1)NC[C@H](Cc1ccc(O)cc1)NC[C@H](Cc1ccc(O)cc1)NC[C@H](Cc1ccc(O)cc1)NC[C@@H](N)Cc1ccc(O)cc1 | 0.18 | – | – | – | – | – | – | –
